ChEMBL document CHEMBL1128278, “Design, synthesis, and structure--activity relationship studies for a new imidazole series of J774 macrophage specific acyl-CoA:cholesterol acyltransferase (ACAT) inhibitors” (J Med Chem, 1995)

Assays:
[1] = Acyl coenzyme A:cholesterol acyltransferase inhibition in cell culture measured in murine J774 macrophages.
[2] = molecular target: T1, Sterol O-acyltransferase 1 (Rattus norvegicus, UniProt O70536); assay: Concentration required to inhibit 50% activity of Acyl coenzyme A:cholesterol acyltransferase 1 in vitro using rat liver microsome.; type: microsomes
T1 sequence (O70536 whole entry): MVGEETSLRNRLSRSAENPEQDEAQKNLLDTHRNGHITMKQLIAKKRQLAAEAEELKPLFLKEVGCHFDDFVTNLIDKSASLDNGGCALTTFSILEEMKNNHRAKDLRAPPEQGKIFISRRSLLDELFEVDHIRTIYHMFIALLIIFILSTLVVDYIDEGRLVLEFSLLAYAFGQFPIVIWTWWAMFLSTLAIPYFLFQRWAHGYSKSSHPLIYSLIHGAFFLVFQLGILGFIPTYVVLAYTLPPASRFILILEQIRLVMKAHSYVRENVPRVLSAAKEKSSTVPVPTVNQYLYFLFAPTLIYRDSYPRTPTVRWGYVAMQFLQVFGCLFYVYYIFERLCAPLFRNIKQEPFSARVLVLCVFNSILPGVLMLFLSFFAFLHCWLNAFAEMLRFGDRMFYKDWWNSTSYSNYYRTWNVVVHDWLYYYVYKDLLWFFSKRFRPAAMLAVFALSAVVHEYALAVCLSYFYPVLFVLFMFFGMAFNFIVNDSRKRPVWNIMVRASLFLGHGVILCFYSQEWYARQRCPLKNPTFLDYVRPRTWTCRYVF
Summary of the method: (§1)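 Rat liver microsomes; ACAT activity read as [14C]cholesteryl oleate formed from [14C]oleoyl-CoA (pmol/min/mg). Inhibitors added in 5 µL DMSO. Duplicate assays with at least four inhibitor concentrations bracketing the IC50; IC50 is the concentration giving 50% inhibition of ACAT activity. Average range of replicates ±17%.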

J774 = assay: Concentration required to inhibit 50% activity of J774 macrophage cholesterol esterification; type: functional, cell-based; conditions: Mus musculus
Summary of the method: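 Intact J774A.1 cells, seeded at 3 x 10^4 cells/cm2 and grown 36 h, then loaded 17 h with ac-LDL in 10% FBS-DMEM. Inhibitors in DMSO (1.0% final) for 4 h, with [14C]oleate–BSA for the last 2 h. Cholesteryl ester separated by TLC and counted (nmol/h/mg Lowry protein).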

[3] = Acyl coenzyme A:cholesterol acyltransferase activity was determined in J774 macrophages by measuring the formation of labeled cholesteryl oleate (pmol/midmg) from [14C]oleoyl-CoA; type: functional
Summary of the method: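 J774 cells grown in high-glucose DMEM with 10% FBS at 37 °C, 6% CO2, then harvested for microsome preparation. ACAT activity in these microsomes measured as in the hepatic assay, as [14C]cholesteryl oleate formed from [14C]oleoyl-CoA, with inhibitors in DMSO. IC50 taken as the concentration giving 50% inhibition.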

[4] = molecular target: T1, Sterol O-acyltransferase 1; assay: ACAT activity was determined in rat hepatic microsomes by measuring the formation of labeled cholesteryl oleate (pmol/midmg) from [14C]oleoyl-CoA; type: functional, Liver
Summary of the method: as §1

[5] = Acyl coenzyme A:cholesterol acyltransferase inhibition in cell culture measured in murine IC-21 macrophages.

Structure (SMILES)	IC50 [1]	IC50 ([2]; read-out: IC50)	also measured
CCN(CC)CCN(CCCCCSc1nc(-c2ccccc2)c(-c2ccccc2)[nH]1)C(=O)Nc1ccc(F)cc1F	2180 nM	80 nM	–
CCCCCCCN(CCCCCSc1nc(-c2ccc(C(F)(F)F)cc2)c(-c2ccc(C(F)(F)F)cc2)[nH]1)C(=O)Nc1ccc(F)cc1F	25000 nM	39900 nM	–
CCCCCCCN(CCCCCSc1nc(-c2ccccn2)c(-c2ccccn2)[nH]1)C(=O)Nc1ccc(F)cc1F	2250 nM	1000 nM	–
CCCCCCCN(CCCCCSc1nc(-c2ccc(OC)cc2)c(-c2ccc(OC)cc2)[nH]1)C(=O)Oc1ccccc1	32 nM	640 nM	–
CCCCCCCN(CCOCCSc1nc(-c2ccccc2)c(-c2ccccc2)[nH]1)C(=O)Nc1ccc(F)cc1F	3980 nM	80 nM	–
CC(C)NC(=O)N(CCN(C)CCSc1nc(-c2ccccc2)c(-c2ccccc2)[nH]1)CCN1CCOCC1	6280 nM	350 nM	–
COc1ccc(-c2nc(SCCCOCCN(CCOCCO)C(=O)NC(C)C)[nH]c2-c2ccc(OC)cc2)cc1	2420 nM	480 nM	–
CCCCCCCN(CCCCCSc1nc(-c2ccc(F)cc2)c(-c2ccc(F)cc2)[nH]1)C(=O)Nc1ccc(F)cc1F	3500 nM	40 nM	–
CN(CCSc1nc(-c2ccccc2)c(-c2ccccc2)[nH]1)CCN(CCN1CCOCC1)C(=O)Nc1ccc(F)cc1F	2740 nM	240 nM	–
CCOCCOCCN(CCCCCSc1nc(-c2ccccc2)c(-c2ccccc2)[nH]1)C(=O)NC(C)C	3020 nM	30 nM	–
CCCCCCCN(CCCCCSc1nc(-c2ccc(O)cc2)c(-c2ccc(O)cc2)[nH]1)C(=O)Nc1ccc(F)cc1F	4750 nM	2400 nM	–
CCCCCCCN(CCCCCSc1nc(CCC)c(CCC)[nH]1)C(=O)Nc1ccc(F)cc1F	2700 nM	60 nM	–
O=C(Nc1ccc(F)cc1F)N(CCCCCSc1nc(-c2ccccc2)c(-c2ccccc2)[nH]1)CCOCCO	6740 nM	40 nM	–
CCCCOCCN(CCCCCSc1nc(-c2ccccc2)c(-c2ccccc2)[nH]1)C(=O)Nc1ccc(F)cc1F	1750 nM	70 nM	–
CCCCN(C)CCN(CCOCCSc1nc(-c2ccc(OC)cc2)c(-c2ccc(OC)cc2)[nH]1)C(=O)Nc1ccc(F)cc1F	–	1500 nM	IC50 [5]: 630 nM
CCCCCCCN(CCCCCSc1nc2c([nH]1)-c1ccccc1Oc1ccccc1-2)C(=O)Nc1ccc(F)cc1F	1720 nM	60 nM	–
CCCCCCCN(CCCCCSc1nc(-c2ccc(S(C)(=O)=O)cc2)c(-c2ccc(S(C)(=O)=O)cc2)[nH]1)C(=O)Nc1ccc(F)cc1F	2020 nM	> 50000 nM	–
CC(C)NC(=O)N(CCCCCSc1nc(-c2ccccc2)c(-c2ccccc2)[nH]1)CCOCCO	6840 nM	90 nM	–
COCCOCCN(CCCCCSc1nc(-c2ccc(N(C)C)cc2)c(-c2ccc(N(C)C)cc2)[nH]1)C(=O)NC(C)C	7510 nM	–	IC50 [2]: Not Active
CCCCCCCN(CCN(C)CCSc1nc(-c2ccccc2)c(-c2ccccc2)[nH]1)C(=O)NC(C)C	2400 nM	260 nM	–
CCOCCOCCN(CCCCCSc1nc(-c2ccccc2)c(-c2ccccc2)[nH]1)C(=O)Nc1ccc(F)cc1F	4010 nM	50 nM	–
CCCCCCCN(CCCCCSc1nc(-c2ccccc2OC)c(-c2ccccc2OC)[nH]1)C(=O)Nc1ccc(F)cc1F	2070 nM	350 nM	–
CCCCCCCN(CCCCCSc1nc(-c2ccc(N(C)C)cc2)c(-c2ccc(N(C)C)cc2)[nH]1)C(=O)Oc1ccccc1	60 nM	120 nM	–

Now from value to molecule, other results behind:

IC50 [1]	IC50 ([2]; read-out: IC50)	Structure (SMILES)	also measured
840 nM	30 nM	CCCCCCCN(CCCCCSc1nc2c([nH]1)-c1ccccc1OCOc1ccccc1-2)C(=O)Nc1ccc(F)cc1F	–
840 nM	230 nM	COc1ccc(-c2nc(SCCCCCN(CCOCCO)C(=O)Nc3ccc(F)cc3F)[nH]c2-c2ccc(OC)cc2)cc1	–
250 nM	340 nM	COCCOCCN(CCCCCSc1nc(-c2ccc(OC)cc2)c(-c2ccc(OC)cc2)[nH]1)C(=O)Nc1ccc(F)cc1F	–
640 nM	20 nM	CCCCCCCN(CCCCCSc1nc(C(C)C)c(C(C)C)[nH]1)C(=O)Nc1ccc(F)cc1F	–
3 nM	80 nM	CCCCCCCN(CCCCCSc1nc(-c2ccc(N(C)C)cc2)c(-c2ccc(N(C)C)cc2)[nH]1)C(=O)NC(C)C	IC50 (J774): 4 nM; IC50 [3]: 0.6 nM; IC50 [4]: 80 nM
840 nM	190 nM	CCCCOCCN(CCCCCSc1nc(-c2ccccc2)c(-c2ccccc2)[nH]1)C(=O)NC(C)C	–
640 nM	20 nM	CCCCCCCN(CCCCCSc1nc(C2CCCCC2)c(C2CCCCC2)[nH]1)C(=O)Nc1ccc(F)cc1F	–
360 nM	500 nM	COCCOCCN(CCCCCSc1nc(-c2ccc(OC)cc2)c(-c2ccc(OC)cc2)[nH]1)C(=O)NC(C)C	–
4 nM	160 nM	CCCCCCCN(CCCCCSc1nc(-c2ccc(OC)cc2)c(-c2ccc(OC)cc2)[nH]1)C(=O)NC(C)C	–
880 nM	70 nM	O=C(Nc1ccc(F)cc1F)N(CCCCCSc1nc(-c2ccccc2)c(-c2ccccc2)[nH]1)CCN1CCOCC1	–
16 nM	50 nM	CCCCCCCN(CCCCCSc1nc(-c2ccc(N(C)C)cc2)c(-c2ccc(N(C)C)cc2)[nH]1)C(=O)CC1CCCCC1	–
340 nM	850 nM	CCCCCCCN(CCOCCSc1nc(-c2ccc(OC)cc2)c(-c2ccc(OC)cc2)[nH]1)C(=O)NC(C)C	–
290 nM	80 nM	CCCCCCCN(CCCCCSc1nc(-c2ccc(C)cc2)c(-c2ccc(C)cc2)[nH]1)C(=O)Nc1ccc(F)cc1F	–
80 nM	50 nM	CCCCCCCN(CCCCCSc1nc(-c2ccc(N(C)C)cc2)c(-c2ccc(N(C)C)cc2)[nH]1)C(=O)Nc1ccc(F)cc1F	–
360 nM	40 nM	CCCCCCCN(CCCCCSc1nc(-c2cccc(OC)c2)c(-c2cccc(OC)c2)[nH]1)C(=O)Nc1ccc(F)cc1F	–
29 nM	11 nM	CCCCCCCN(CCCCCSc1nc(-c2ccc(OC)cc2)c(-c2ccc(OC)cc2)[nH]1)C(=O)CC1CCCCC1	–
580 nM	660 nM	CCN(CC)CCN(CCCCCSc1nc(-c2ccccc2)c(-c2ccccc2)[nH]1)C(=O)NC(C)C	–
80 nM	140 nM	CCCCCCCN(CCCCCSc1nc(-c2ccc(OC)cc2)c(-c2ccc(OC)cc2)[nH]1)C(=O)Nc1ccc(F)cc1F	–
1340 nM	270 nM	COc1ccc(-c2nc(SCCCCCN(CCN3CCOCC3)C(=O)Nc3ccc(F)cc3F)[nH]c2-c2ccc(OC)cc2)cc1	–
40 nM	280 nM	CCOCCOCCN(CCCCCSc1nc(-c2ccc(SC)cc2)c(-c2ccc(SC)cc2)[nH]1)C(=O)NC(C)C	–
50 nM	70 nM	CCCCCCCN(CCCCCSc1nc(-c2ccc(SC)cc2)c(-c2ccc(SC)cc2)[nH]1)C(=O)Nc1ccc(F)cc1F	–
990 nM	190 nM	CCCCCCCN(CCOCCSc1nc(-c2ccccc2)c(-c2ccccc2)[nH]1)C(=O)NC(C)C	–
940 nM	60 nM	CCCCCCCN(CCCCCSc1nc(-c2cccs2)c(-c2cccs2)[nH]1)C(=O)Nc1ccc(F)cc1F	–
1000 nM	–	COc1ccc(-c2nc(SCCCCCN(CCCCCO)C(=O)NC(C)C)[nH]c2-c2ccc(OC)cc2)cc1	–
1470 nM	170 nM	CCCCCCCN(CCN(C)CCSc1nc(-c2ccccc2)c(-c2ccccc2)[nH]1)C(=O)Nc1ccc(F)cc1F	–
450 nM	200 nM	CCCCCCCN(CCCCCSc1nc(-c2ccco2)c(-c2ccco2)[nH]1)C(=O)Nc1ccc(F)cc1F	–
1000 nM	–	CCCCCCCN(CCCCCSc1nc(-c2ccccc2)c(-c2ccccc2)[nH]1)C(=O)Nc1ccc(F)cc1F [LECIMIBIDE]	IC50 (J774): 1000 nM; IC50 [3]: 25 nM
500 nM	2300 nM	CCCCCCCN(CCOCCSc1nc(-c2ccc(OC)cc2)c(-c2ccc(OC)cc2)[nH]1)C(=O)Nc1ccc(F)cc1F	–
